From ChEMBL document CHEMBL4145692, “Discovery of a Locally and Orally Active CXCL12 Neutraligand (LIT-927) with Anti-inflammatory Effect in a Murine Model of Allergic Airway Hypereosinophilia” (J Med Chem, 2018)
In brackets after ≈: the same amount, converted by molar mass. One block for each molecule: values may come before it. Activity calls are given as the source filed them. No cut-off for these calls is given here.

How the values were obtained:
Mus musculus [1] = species on record: Mus musculus; assay: animal or person; conditions: Balb/c, ip, read-out: INH
Mus musculus [2] = assay: Toxicity in Balb/c mouse model of hypereosinophilia assessed as reduction in body weight at 12.6 umol/kg, ip dosed daily 2 hrs before allergen challenge for 3 days and measured 24 hrs after last dose; assay type: organism-based; parameters: scale not given: the % may be the effect or the level left; conditions: in vivo
How it was run: (§1)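 Same OVA model with i.p. dosing 2 h before each of the three challenges: neutraligands 350 μmol/kg in PBS/CMC 1%, AMD3100 12.6 μmol/kg, dexamethasone 2.5 μmol/kg. Body and spleen weight loss recorded 24 h after three daily administrations; n=6/group.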

Mus musculus [3] = assay: Toxicity in Balb/c mouse model of hypereosinophilia assessed as reduction in spleen weight at 12.6 umol/kg, ip dosed daily 2 hrs before allergen challenge for 3 days and measured 24 hrs after last dose; assay type: organism-based; parameters: scale not given: the % may be the effect or the level left; conditions: in vivo
How it was run: as §1

[4] = Kinetic solubility in pH 7.4 HEPES-BSA buffer at 5 uM incubated for 24 hrs at 20 degC by HPLC method; assay type: physicochemical; conditions: read-out: Kinetic_solubility
How it was run: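 Compound added from 10 mM DMSO stock to 5 μM in pH 7.4 HEPES-BSA buffer (1 g/L BSA), shaken 24 h at 20 °C. After centrifugation, supernatant concentration measured by HPLC against 5 and 10 μM standards.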

[5] = molecular target: T1, Stromal cell-derived factor 1 (Homo sapiens, UniProt P48061); assay: Binding affinity to Texas Red-labelled CXCL12 (unknown origin) assessed as inhibition of CXCL12-Texas Red binding to EGFP-labeled human CXCR4 expressed in HEK293 cell membranes at 0.3 uM pre-incubated for 1 hr by FRET-based binding assay
T1 sequence (P48061 whole entry): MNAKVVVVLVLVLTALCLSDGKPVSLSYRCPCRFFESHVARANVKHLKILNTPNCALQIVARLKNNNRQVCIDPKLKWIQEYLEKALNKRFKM
How it was run: (§2)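 HEK-293 cells stably expressing human EGFP-CXCR4, 10⁶ cells/ml in HEPES buffer pH 7.4 with 0.1% BSA, 21 °C. CXCL12-Texas Red (100 nM) was preincubated 1 h at room temperature with compound or DMSO, then added at t=150 s. FRET read as loss of EGFP emission at 510 nm (excitation 470 nm) up to equilibrium. Ki from dose-response curves.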

Mus musculus [6] = assay: Toxicity in Balb/c mouse model of hypereosinophilia assessed as reduction in body weight at 350 umol/kg, ip dosed daily 2 hrs before allergen challenge for 10 days and measured 24 hrs after last dose; assay type: organism-based; conditions: in vivo
How it was run: (§3)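 Mice given 10 daily administrations at 350 μmol/kg. Monitored for weight loss and for signs of toxicity, including prostration and bristly hair.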

Mus musculus [7] = assay: Inhibition of lymphocytes infiltration in Balb/c mouse model of 8 day model of allergic eosinophilic airway inflammation at 300 nmol/kg dosed intranasally 2 hrs before ovalbumin challenge by hemocytometry; assay type: functional, organism-based
How it was run: (§4)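 OVA/alum-sensitized Balb/c mice challenged intranasally with OVA on days 5–7. Compounds at 300 nmol/kg in 10% PBS/Cdx given intranasally 2 h before each challenge. BAL 24 h after the last challenge; eosinophils, neutrophils and lymphocytes counted by hemocytometer and differential cytospin; n=6/group.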

Mus musculus [8] = assay: Inhibition of macrophages infiltration in Balb/c mouse model of 8 day model of allergic eosinophilic airway inflammation at 300 nmol/kg dosed intranasally 2 hrs before ovalbumin challenge by hemocytometry; assay type: functional, organism-based
Mus musculus [9] = assay: Toxicity in Balb/c mouse model of hypereosinophilia assessed as reduction in body weight at 350 umol/kg, ip dosed daily 2 hrs before allergen challenge for 3 days and measured 24 hrs after last dose; assay type: organism-based; parameters: scale not given: the % may be the effect or the level left; conditions: in vivo
How it was run: as §1

[10] = Chemical stability in pH 7.4 PBS buffer assessed as parent compound remaining at 10 uM incubated for 24 hrs by RP-HPLC method; assay type: physicochemical; conditions: read-out: Stability
How it was run: (§5)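 Compound diluted from DMSO stock to 10 μM final (1% DMSO) in PBS pH 7.4, or in PBS with 10% w/w (2-hydroxypropyl)-β-cyclodextrin. Sampled at t0, 2, 4, 6 and 24 h and injected directly onto RP-HPLC. Percent remaining relative to t0 from peak area.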

Mus musculus [11] = assay: Toxicity in Balb/c mouse model of hypereosinophilia assessed as reduction in spleen weight at 350 umol/kg, ip dosed daily 2 hrs before allergen challenge for 3 days and measured 24 hrs after last dose; assay type: organism-based; parameters: scale not given: the % may be the effect or the level left; conditions: in vivo
How it was run: as §1

Mus musculus [12] = assay: Toxicity in Balb/c mouse model of hypereosinophilia assessed as induction of bristly hair at 350 umol/kg, ip dosed daily 2 hrs before allergen challenge for 10 days and measured 24 hrs after last dose; assay type: organism-based; conditions: in vivo
How it was run: as §3

Mus musculus [13] = assay: Toxicity in Balb/c mouse model of hypereosinophilia assessed as toxic signs at 350 umol/kg, ip dosed daily 2 hrs before allergen challenge for 10 days and measured 24 hrs after last dose; assay type: organism-based; conditions: in vivo
How it was run: as §3

Mus musculus [14] = assay: Anti-inflammatory activity in Balb/c mouse model of hypereosinophilia assessed as inhibition of eosinophil infiltration at 350 umol/kg, ip dosed 2 hrs before allergen challenge; assay type: functional
How it was run: (§6)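 Balb/c mice sensitized with OVA/alum i.p. and challenged intranasally with OVA on 3 consecutive days. Compounds given i.p. 2 h before each challenge: neutraligands 350 μmol/kg in PBS/CMC 1%, AMD3100 12.6 μmol/kg, dexamethasone 2.5 μmol/kg. BAL 24 h after the last challenge; absolute eosinophil counts; mean ± SEM, n=6/group.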

[15] = Solubility in PBS buffer; assay type: physicochemical
How it was run: (§7)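 Powder dissolved to saturation in pH 7.4 PBS (100 mM sodium phosphate, 150 mM NaCl), or in PBS with 10% Cdx, and shaken 24 h. After centrifugation, supernatant quantified by HPLC against a per-compound calibration line prepared from the DMSO stock.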

Mus musculus [16] = assay: Toxicity in Balb/c mouse model of hypereosinophilia assessed as induction of heart lesions at 350 umol/kg, ip dosed daily 2 hrs before allergen challenge for […] and measured 24 hrs after last dose by Gomori's trichrome staining based histological analysis; assay type: organism-based; conditions: in vivo
[17] = Thermodynamic solubility in pH 7.4 PBS buffer incubated for 24 hrs at 22 degC by HPLC method; assay type: physicochemical; conditions: read-out: Therm_solubility
How it was run: as §7

Mus musculus [18] = assay: Inhibition of eosinophil infiltration in Balb/c mouse model of 8 day model of allergic eosinophilic airway inflammation at 300 nmol/kg dosed intranasally 2 hrs before ovalbumin challenge by hemocytometry; assay type: functional; conditions: inhaled or nasal
How it was run: as §4

Mus musculus [19] = assay: Toxicity in Balb/c mouse model of hypereosinophilia assessed as induction of kidney lesions at 350 umol/kg, ip dosed daily 2 hrs before allergen challenge for […] and measured 24 hrs after last dose by Gomori's trichrome staining based histological analysis; assay type: organism-based; conditions: in vivo
[20] = Chemical stability in pH 7.4 PBS/Cdx buffer assessed as parent compound remaining at 10 uM incubated for 24 hrs by RP-HPLC method; assay type: physicochemical; conditions: read-out: Stability
How it was run: as §5

[21] = molecular target: T1, Stromal cell-derived factor 1; assay: Binding affinity to Texas Red-labelled CXCL12 (unknown origin) assessed as inhibition of CXCL12-Texas Red binding to EGFP-labeled human CXCR4 expressed in HEK293 cell membranes pre-incubated for 1 hr by FRET-based binding assay; conditions: hek293
How it was run: as §2

Mus musculus [22] = assay: Toxicity in Balb/c mouse model of hypereosinophilia assessed as prostration at 350 umol/kg, ip dosed daily 2 hrs before allergen challenge for 10 days and measured 24 hrs after last dose; assay type: organism-based; conditions: in vivo
How it was run: as §3

Mus musculus [23] = assay: Toxicity in Balb/c mouse model of hypereosinophilia assessed as induction of liver lesions at 350 umol/kg, ip dosed daily 2 hrs before allergen challenge for […] and measured 24 hrs after last dose by Gomori's trichrome staining based histological analysis; assay type: organism-based; conditions: in vivo
Mus musculus [24] = assay: Toxicity in Balb/c mouse model of hypereosinophilia assessed as induction of spleen lesions at 350 umol/kg, ip dosed daily 2 hrs before allergen challenge for […] and measured 24 hrs after last dose by Gomori's trichrome staining based histological analysis; assay type: organism-based; conditions: in vivo
[25] = Thermodynamic solubility in pH 7.4 PBS/Cdx buffer incubated for 24 hrs at 22 degC by HPLC method; assay type: physicochemical; conditions: read-out: Therm_solubility
How it was run: as §7

Mus musculus [26] = assay: Inhibition of eosinophil infiltration in Balb/c mouse model of 8 day model of allergic eosinophilic airway inflammation dosed intranasally 2 hrs before ovalbumin challenge by hemocytometry; assay type: functional, organism-based
How it was run: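 Same intranasal OVA model with dose-response treatment in PBS/Cdx 10% given 2 h before each challenge. Percent inhibition of BAL eosinophil recruitment; mean ± SEM, n=6/group.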

[27] = molecular target: T1, Stromal cell-derived factor 1; assay: Binding affinity to Texas Red-labelled CXCL12 (unknown origin) assessed as inhibition of CXCL12-Texas Red binding to EGFP-labeled human CXCR4 expressed in HEK293 cell membranes at 1 uM pre-incubated for 1 hr by FRET-based binding assay
How it was run: as §2

[28] = molecular target: T1, Stromal cell-derived factor 1; assay: Binding affinity to CXCL12 (unknown origin) assessed as changes in tryptophan fluorescence intensity
How it was run: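 Intrinsic Trp fluorescence of CXCL12 (2 μM in Hepes buffer), excitation 285 nm, emission 340 nm, titrated with increasing compound. Kd obtained by fitting a 1:1 binding quadratic model with chemokine fixed at 2 μM. Mean ± SD of three independent experiments.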

[29] = molecular target: T1, Stromal cell-derived factor 1; assay: Binding affinity to Texas Red-labelled CXCL12 (unknown origin) assessed as inhibition of CXCL12-Texas Red binding to EGFP-labeled human CXCR4 expressed in HEK293 cell membranes at 300 uM pre-incubated for 1 hr by FRET-based binding assay
How it was run: as §2

Mus musculus [30] = assay: Toxicity in Balb/c mouse model of hypereosinophilia assessed as reduction in spleen weight at 2.5 umol/kg, ip dosed daily 2 hrs before allergen challenge for 3 days and measured 24 hrs after last dose; assay type: organism-based; parameters: scale not given: the % may be the effect or the level left; conditions: in vivo
How it was run: as §1

Mus musculus [31] = assay: Toxicity in Balb/c mouse model of hypereosinophilia assessed as reduction in body weight at 2.5 umol/kg, ip dosed daily 2 hrs before allergen challenge for 3 days and measured 24 hrs after last dose; assay type: organism-based; parameters: scale not given: the % may be the effect or the level left; conditions: in vivo
How it was run: as §1

Mus musculus [32] = assay: Anti-inflammatory activity in Balb/c mouse model of hypereosinophilia assessed as inhibition of eosinophil infiltration at 2.5 umol/kg, ip dosed 2 hrs before allergen challenge; assay type: functional
How it was run: as §6

[33] = molecular target: T1, Stromal cell-derived factor 1; assay: Binding affinity to Texas Red-labelled CXCL12 (unknown origin) assessed as inhibition of CXCL12-Texas Red binding to EGFP-labeled human CXCR4 expressed in HEK293 cell membranes at 3 uM pre-incubated for 1 hr by FRET-based binding assay
How it was run: as §2

SMILES: c1cc(CN2CCCNCCNCCCNCC2)ccc1CN1CCCNCCNCCCNCC1 [PLERIXAFOR]
inhibition in vivo at 12.6 µmol/kg (Mus musculus [1]): 33%
Activity (Mus musculus [2]): 7.8%
Activity (Mus musculus [3]): 9.8%

SMILES: COc1cc(-c2cc(-c3ccc(Cl)cc3)nc(-c3ccccc3)n2)ccc1O
solubility kinetic at 24 h, 5 µM [4]: 0.53 µM (≈ 0.206 µg/mL)
inhibition [5]: 20%

SMILES: O=c1nc(-c2ccc(Cl)cc2)cc(-c2ccc(O)cc2)[nH]1
inhibition (Mus musculus [7]): inactive
Activity [28]: inactive
inhibition [29]: < 5%

SMILES: C[C@@H]1C[C@H]2[C@@H]3CCC4=CC(=O)C=C[C@]4(C)[C@@]3(F)[C@@H](O)C[C@]2(C)[C@@]1(O)C(=O)CO [DEXAMETHASONE]
Activity (Mus musculus [30]): 43%
Activity (Mus musculus [31]): 10.1%
inhibition in vivo at 2.5 µmol/kg (Mus musculus [32]): 59%

Further lines, with some results ahead:

solubility kinetic at 24 h, 5 µM [4]: > 5 µM
remaining at 24 h, 10 µM [10]: 100%
solubility [15]: 9 µM (≈ 2.6 µg/mL)
solubility thermodynamic at 24 h [17]: 9 µM (≈ 2.6 µg/mL)
remaining at 24 h, 10 µM [20]: 100%
Ki [21]: 53 nM
solubility thermodynamic at 24 h [25]: > 300 µM
IC50 (Mus musculus [26]): > 500 nmol/kg
SMILES: COc1cc(/C=C/C(=O)c2ccc(Cl)cc2)ccc1O
Activity (Mus musculus [6]): Non-Toxic
inhibition (Mus musculus [7]): inactive
inhibition (Mus musculus [8]): inactive
Activity (Mus musculus [9]): 0%
Activity (Mus musculus [11]): 0%
Activity (Mus musculus [12]): Non-Toxic
Activity (Mus musculus [13]): Non-Toxic
inhibition in vivo at 350 µmol/kg (Mus musculus [14]): 54%
Activity (Mus musculus [16]): Non-Toxic
inhibition in vivo at 0.3 µmol/kg (Mus musculus [18]): 47%
Activity (Mus musculus [19]): Non-Toxic
Activity (Mus musculus [22]): Non-Toxic
Activity (Mus musculus [23]): Non-Toxic
Activity (Mus musculus [2]): Non-Toxic
Activity (Mus musculus [24]): Non-Toxic
Activity (Mus musculus [3]): Non-Toxic

solubility kinetic at 24 h, 5 µM [4]: 1.17 µM (≈ 0.284 µg/mL)
inhibition [27]: 18%
SMILES: O=C(/C=C/c1ccccc1)c1ccc(Cl)cc1

solubility kinetic at 24 h, 5 µM [4]: 2.31 µM (≈ 0.662 µg/mL)
inhibition [33]: 25%
SMILES: O=C(/C=C/c1ccc2c(c1)OCO2)c1ccc(Cl)cc1
